Test results from ChEMBL document CHEMBL3091445, “The 3,7-diazabicyclo[3.3.1]nonane scaffold for subtype selective nicotinic acetylcholine receptor ligands. Part 2: carboxamide derivatives with different spacer motifs” (Bioorg Med Chem, 2013).

Assays:
[1] = molecular target: Neuronal acetylcholine receptor subunit alpha-7 (Rattus norvegicus, UniProt Q05941); test: Displacement of [3H]methyllycaconitine from Sprague-Dawley rat brain alpha7 nAChR after 120 mins by liquid scintillation counting analysis; type: tissue-based
Sequence of Neuronal acetylcholine receptor subunit alpha-7 (Q05941 whole entry): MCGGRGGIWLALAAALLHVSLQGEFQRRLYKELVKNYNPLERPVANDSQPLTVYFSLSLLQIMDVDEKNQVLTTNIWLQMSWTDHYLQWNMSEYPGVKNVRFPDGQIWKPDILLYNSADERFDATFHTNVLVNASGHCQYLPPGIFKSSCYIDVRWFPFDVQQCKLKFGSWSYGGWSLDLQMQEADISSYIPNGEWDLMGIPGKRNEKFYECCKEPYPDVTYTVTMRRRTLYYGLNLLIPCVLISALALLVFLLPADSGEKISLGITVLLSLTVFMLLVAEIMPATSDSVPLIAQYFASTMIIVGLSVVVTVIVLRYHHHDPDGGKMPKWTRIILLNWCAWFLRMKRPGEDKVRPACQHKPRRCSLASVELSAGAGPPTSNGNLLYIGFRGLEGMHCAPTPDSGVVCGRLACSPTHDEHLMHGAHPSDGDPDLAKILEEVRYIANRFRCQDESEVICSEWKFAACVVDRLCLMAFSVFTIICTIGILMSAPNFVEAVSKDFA
How it was run: (§1)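 Radioligand competition binding gave Ki values, reported as mean ± SEM from 2–10 independent experiments.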

[2] = molecular target: Neuronal acetylcholine receptor; alpha4/beta2 (Rattus norvegicus, UniProt P09483+P12390); test: Displacement of [3H]epibatidine from Sprague-Dawley rat brain alpha4beta2 nAChR after 90 mins by liquid scintillation counting analysis; how it was run: as §1
Sequence of Neuronal acetylcholine receptor; alpha4/beta2 (P09483 whole entry): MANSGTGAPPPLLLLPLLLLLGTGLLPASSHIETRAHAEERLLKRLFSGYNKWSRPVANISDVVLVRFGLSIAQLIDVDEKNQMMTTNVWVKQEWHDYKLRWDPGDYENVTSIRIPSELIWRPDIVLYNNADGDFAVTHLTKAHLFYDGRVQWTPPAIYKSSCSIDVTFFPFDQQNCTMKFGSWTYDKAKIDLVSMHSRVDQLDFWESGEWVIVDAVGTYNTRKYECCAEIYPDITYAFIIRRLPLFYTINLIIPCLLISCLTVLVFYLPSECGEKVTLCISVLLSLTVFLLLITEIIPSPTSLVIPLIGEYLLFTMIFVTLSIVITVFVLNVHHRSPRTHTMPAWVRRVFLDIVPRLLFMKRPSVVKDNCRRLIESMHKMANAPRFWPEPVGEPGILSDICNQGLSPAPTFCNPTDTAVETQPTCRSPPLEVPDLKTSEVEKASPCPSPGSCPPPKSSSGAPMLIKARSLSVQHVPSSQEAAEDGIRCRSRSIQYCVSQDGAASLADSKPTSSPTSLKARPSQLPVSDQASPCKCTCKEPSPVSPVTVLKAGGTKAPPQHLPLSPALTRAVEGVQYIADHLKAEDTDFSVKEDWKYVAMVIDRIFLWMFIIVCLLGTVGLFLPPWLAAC
Sequence of Neuronal acetylcholine receptor; alpha4/beta2 (P12390 whole entry): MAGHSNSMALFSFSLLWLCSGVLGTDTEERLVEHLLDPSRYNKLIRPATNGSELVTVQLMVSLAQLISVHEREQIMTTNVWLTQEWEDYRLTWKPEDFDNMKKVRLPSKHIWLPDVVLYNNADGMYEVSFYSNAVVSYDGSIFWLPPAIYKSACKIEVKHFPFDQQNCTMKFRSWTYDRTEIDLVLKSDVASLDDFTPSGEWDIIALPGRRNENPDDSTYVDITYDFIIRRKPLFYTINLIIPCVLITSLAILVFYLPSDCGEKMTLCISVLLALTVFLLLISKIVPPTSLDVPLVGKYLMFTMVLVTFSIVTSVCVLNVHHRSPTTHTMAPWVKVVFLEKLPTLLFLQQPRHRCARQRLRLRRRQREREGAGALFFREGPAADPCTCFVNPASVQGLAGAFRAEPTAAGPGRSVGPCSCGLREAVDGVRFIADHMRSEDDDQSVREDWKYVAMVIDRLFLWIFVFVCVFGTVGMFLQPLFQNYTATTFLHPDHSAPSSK

[3] = Displacement of [3H]epibatidine from Torpedo californica electroplax (alpha1)2beta1gammadelta nAChR after 90 mins by liquid scintillation counting analysis; set-up: species or system Tetronarce californica
[4] = Displacement of [3H]epibatidine from calf adrenal alpha3beta4 nAChR after 90 mins by liquid scintillation counting analysis; set-up: species or system Bos taurus

SMILES | Ki [1] | Ki [2] | Ki [3] | Ki [4]
Cc1ccc(C#CC(=O)N2C[C@@H]3CNC[C@@H](C3)C2)cc1 | > 1000 nM | 10.9 nM | > 5 µM | > 1000 nM
O=C(/C=C/c1cccs1)N1C[C@@H]2CNC[C@@H](C2)C1 | > 10000 nM | 96.9 nM |  | 2000 nM
O=C(COc1ccccc1Cl)N1C[C@@H]2CNC[C@@H](C2)C1 | > 5000 nM | 548 nM | > 5 µM | > 5000 nM
COc1ccccc1/C=C/C(=O)N1C[C@@H]2CNC[C@@H](C2)C1 |  | 172 nM | > 10 µM | 
O=c1cccc2n1C[C@@H]1CNC[C@H]2C1 [CYTISINICLINE] | 261 nM |  | 1.3 µM | 18 nM
COc1cccc(C#CC(=O)N2C[C@@H]3CNC[C@@H](C3)C2)c1 | > 1000 nM | 6.3 nM | > 5 µM | > 1000 nM
O=C(C#Cc1cccc2ccccc12)N1C[C@@H]2CNC[C@@H](C2)C1 | > 1000 nM | 46 nM | > 5 µM | > 1000 nM
O=C(C#Cc1cccc(F)c1)N1C[C@@H]2CNC[C@@H](C2)C1 | > 1000 nM | 7.1 nM | > 5 µM | > 1000 nM
O=C(/C=C/c1cccc2ccccc12)N1C[C@@H]2CNC[C@@H](C2)C1 | > 1000 nM | 297 nM | > 5 µM | > 5000 nM
O=c1c(-c2ccc3c(c2)OCO3)ccc2n1C[C@@H]1CNC[C@H]2C1 | > 10000 nM | 110 nM | > 10 µM | > 10000 nM
O=C(c1csc(-c2ccncc2)n1)N1C[C@@H]2CNC[C@@H](C2)C1 |  | > 1000 nM |  | 
COc1cc(CCC(=O)N2C[C@@H]3CNC[C@@H](C3)C2)cc(OC)c1OC | > 10000 nM | 233 nM |  | > 5000 nM
O=c1c(-c2ccccc2)ccc2n1C[C@@H]1CNC[C@H]2C1 | > 10000 nM | 128 nM | > 10 µM | > 10000 nM
O=C(c1ccc(-c2ccccc2)cc1)N1C[C@@H]2CNC[C@@H](C2)C1 |  |  |  | 1090 nM
O=c1c(-c2ccncc2)ccc2n1C[C@@H]1CNC[C@H]2C1 | > 10000 nM | 3.9 nM | > 10 µM | 
O=C(/C=C/c1cccc([N+](=O)[O-])c1)N1C[C@@H]2CNC[C@@H](C2)C1 |  | 38.9 nM | > 10 µM | > 1000 nM
COc1ccc(C#CC(=O)N2C[C@@H]3CNC[C@@H](C3)C2)cc1 | > 1000 nM | 7.8 nM | > 5 µM | > 1000 nM
COc1ccccc1C#CC(=O)N1C[C@@H]2CNC[C@@H](C2)C1 | > 1000 nM | 242 nM | > 5 µM | > 1000 nM
O=c1c(-c2cccnc2)ccc2n1C[C@@H]1CNC[C@H]2C1 |  |  | > 5 µM | 
O=C(c1ccccc1)N1C[C@@H]2CNC[C@@H](C2)C1 |  |  | > 10 µM | > 5000 nM
O=C(/C=C/c1cccc(Br)c1)N1C[C@@H]2CNC[C@@H](C2)C1 | > 10000 nM | 24.6 nM |  | 
O=C(Cc1c(F)c(F)c(F)c(F)c1F)N1C[C@@H]2CNC[C@@H](C2)C1 |  | > 5000 nM |  | 
O=C(/C=C/c1ccco1)N1C[C@@H]2CNC[C@@H](C2)C1 | > 1000 nM | 288 nM | > 5 µM | > 1000 nM
